Measurements of several laboratories.
Each line is one published result; the experiments were not run side by side.
Target: Phosphatidylinositol 4,5-bisphosphate 3-kinase catalytic subunit gamma isoform (PIK3CG, Homo sapiens, UniProt P48736)

| Compound | test | setting | endpoint | value |
| --- | --- | --- | --- | --- |
| Cc1cc(-n2nc(Cc3cc(F)cc(C(F)(F)F)c3)nc2C)ccc1C(N)=O | cell-free assay, competition with immobilised ligand | 1 µM | remaining binding | 79% |
| Nc1ncnc2occ(-c3ccc(NC(=O)Nc4cc(C(F)(F)F)ccc4F)cc3)c12 | cell-free assay, inhibitor | 20 µM | remaining signal | 54% |
| Cc1cnc(NC2CCOCC2)nc1-n1cnc(C(=O)NC(CN)c2cc(F)cc(Cl)c2)c1 (stereo not drawn) | enzyme activity, inhibitor, radiometric | 1 µM | remaining activity | 100% |
| COc1cc(-c2cc(-c3ccc(N4CCNCC4)cc3)cnc2C)cc(OC)c1OC | enzyme activity, inhibitor | 0.1 µM | inhibition | 14% |
| CS(=O)(=O)Nc1cc(-c2ccc3ncnc(Nc4ccc(F)c(Cl)c4)c3c2)cnc1Cl | enzyme activity, inhibitor, FRET | 10 µM | inhibition | 90 to 100% |
| O=C(CSc1nc2nccnc2c(=O)n1CCc1ccccc1)Nc1ccccc1 | enzyme activity, inhibitor | 10 µM | inhibition | < 20% |
| COc1cc(Cl)c(C(=O)N[C@@H](CN[C@H]2CC[C@@H](N)CC2)Cc2ccc(C#N)cc2)cc1-c1ccc(CN[C@H](C)c2ccc(C)cc2)o1 | enzyme activity, inhibitor | 1 µM | remaining activity | 102% |
| CCCS(=O)(=O)Nc1ccc(F)c(C(=O)c2c[nH]c3ncc(-c4ccc(Cl)cc4)cc23)c1F | enzyme activity, inhibitor | 1 µM | inhibition | < 10% |
| CO[C@@H](C)c1c(Nc2ccc([C@@H](N(C)C(=O)C3CCS(=O)(=O)CC3)C(F)(F)F)cc2)cnc2cc(Cl)nn12 | cell-free assay, competition with immobilised ligand | 1 µM | remaining binding | 87% |
| Cc1cc(NC(=O)c2cccc3cc(-c4cccc5[nH]nc(N)c45)ccc23)ccc1F | enzyme activity, inhibitor | 0.1 µM | activity vs control | 97% |
| C[C@@H]1CN(c2cc(-c3nn(C)c4ccc(OC5(C)CC5)cc34)ncn2)C[C@H](C)O1 | cell-free assay, competition with immobilised ligand | 1 µM | remaining binding | 100% |
| O=C(CSc1nc2nccnc2c(=O)n1CCc1ccccc1)Nc1nccs1 | enzyme activity, inhibitor | 10 µM | inhibition | 9% |
